Measurements of several laboratories.
Protocols differ between the studies behind these lines.
Organism: Pseudomonas aeruginosa
Observed: microbial growth

| Structure (SMILES) | method | strain | notes | MIC |
| --- | --- | --- | --- | --- |
| CC1(C)SC2C(NC(=O)C(NC(=O)C3=C(O)CN(c4ccccc4)C3=O)c3ccccc3)C(=O)N2C1C(=O)O (stereo not drawn) |  |  |  | 100 µg/mL |
| COC(=O)c1cc(-c2cccc(NC(=S)Nc3ccccc3)c2)on1 | broth dilution | ATCC27853 |  | > 64 µg/mL |
| C[n+]1c(/C=C/c2c[nH]c3ccccc23)cc(/C=C2\Sc3ccccc3N2CCCN2CCOCC2)c2ccccc21.[I-] | broth dilution | ATCCBAA2108 | drug-resistant strain | > 64 µg/mL |
| COC(=O)c1cc(-c2cccc(NC(=O)NCc3ccccc3)c2)on1 | broth dilution | ATCC27853 |  | > 64 µg/mL |
| CC1(C)S[C@@H]2[C@H](NC(=O)C(C(=O)O)c3ccccc3)C(=O)N2[C@H]1C(=O)O (stereo partly drawn) |  |  |  | 50 µg/mL |
| CCCCCCC#Cc1cncc(-c2nnc(SCc3cc([N+](=O)[O-])cc([N+](=O)[O-])c3)n2C)c1 |  |  |  | ≥ 20 µg/mL |
| CN[C@@H]1[C@H](O)[C@H](NC)[C@H]2O[C@@]3(O)C(=O)C[C@@H](C)O[C@H]3O[C@@H]2[C@H]1O | broth dilution | PAO1 |  | 100 µg/mL |
| C[n+]1c(/C=C/c2c[nH]c3ccccc23)cc(/C=C2\Sc3ccccc3N2CCCN2CCCC2)c2ccccc21.[I-] | broth dilution | ATCCBAA2108 | drug-resistant strain | 32 µg/mL |
| COC(=O)c1cc(-c2cccc(NC(=S)Nc3cc(C(F)(F)F)cc(C(F)(F)F)c3)c2)on1 | broth dilution | ATCC27853 |  | > 64 µg/mL |
| Cc1cc(/C=C2\Sc3ccccc3N2CCCN2CCC(C)CC2)c2ccccc2[n+]1C.[I-] | broth dilution | ATCCBAA2108 | drug-resistant strain | 64 µg/mL |
| Nc1nc(-c2ccc(NC(=O)Nc3cccc(-c4c[nH]c(N)n4)c3F)cc2F)c[nH]1 | broth dilution | PAO1 |  | > 200 µM |
| CCCCCCCCCCCC(=O)OC[C@H]1O[C@@H](n2cc(C)c(=O)[nH]c2=O)C[C@@H]1OC(=O)c1ccc(C(C)(C)C)cc1 | broth dilution |  |  | 8 µg/mL |
| C[n+]1c(/C=C/c2ccc(O)cc2)cc(/C=C2\Sc3ccccc3N2CCCN2CCCC2)c2ccccc21.[I-] | broth dilution | ATCCBAA2108 | drug-resistant strain | > 64 µg/mL |
| CC(=O)C1=C(O)C(CC(C)C)NC1=O (stereo not drawn) |  | PA01 |  | > 200 µg/mL |
| CCOC(=O)c1nnn(-c2cccc(NC(=O)Nc3ccc(Cl)c(Cl)c3)c2)c1C | broth dilution | ATCC27853 |  | > 64 µg/mL |
